{"source": "ChEMBL document CHEMBL3124924", "about": "“Bifunctional ethyl 2-amino-4-methylthiazole-5-carboxylate derivatives: synthesis and in vitro biological evaluation as antimicrobial and anticancer agents” (2014)", "key": {"Candida albicans [1]": {"tested_on": "Candida albicans", "experiment": "Antifungal activity against Candida albicans ATCC 10231 assessed as growth inhibition at 1 mg/mL after 48 hrs by agar-cup diffusion method", "assay_type": "functional", "settings": "ATCC 10231, 48 h, read-out: DIZ", "in_short": "(§1)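 Agar-cup diffusion: 1 mL of 6 h broth culture seeded per 100 mL molten sterile agar at 45 °C and poured into plates. 8 mm cups cut, each filled with 0.1 mL of 1 mg/mL test solution. Incubated 37 °C for 24 h, 48 h for C. albicans. DMSO control per organism. Inhibition zone diameter in mm, mean of three measurements.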"}, "Escherichia coli [2]": {"tested_on": "Escherichia coli", "experiment": "Antibacterial activity against Escherichia coli ATCC 25922 assessed as growth inhibition at 1 mg/mL after 24 hrs by agar-cup diffusion method", "assay_type": "functional", "settings": "ATCC 25922, 24 h, read-out: DIZ", "in_short": "as §1"}, "Bacillus spizizenii [3]": {"tested_on": "Bacillus spizizenii", "experiment": "Antibacterial activity against Bacillus subtilis ATCC 6633 assessed as growth inhibition at 1 mg/mL after 24 hrs by agar-cup diffusion method", "assay_type": "functional", "settings": "ATCC 6633, 24 h, read-out: DIZ", "in_short": "as §1"}, "Aspergillus niger": {"tested_on": "Aspergillus niger", "experiment": "Antifungal activity against Aspergillus niger assessed as growth inhibition at 1 mg/mL after 24 hrs by agar-cup diffusion method", "assay_type": "functional, organism-based", "in_short": "as §1"}, "Candida albicans [4]": {"tested_on": "Candida albicans", "experiment": "Fungicidal activity against Candida albicans ATCC 10231 after 18 hrs", "assay_type": "functional", "settings": "ATCC 10231, 18 h", "in_short": "(§2)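 Continuation of the broth-dilution MIC test. A loopful from each tube without visible growth spread on a quarter of a Mueller-Hinton agar plate and incubated 18 h. Lowest concentration giving no growth on subculture taken as the MBC.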"}, "Candida albicans [5]": {"tested_on": "Candida albicans", "experiment": "Antifungal activity against Candida albicans ATCC 10231 assessed as growth inhibition after 48 hrs by two-fold serial dilution assay", "assay_type": "functional", "settings": "ATCC 10231, 48 h", "in_short": "(§3)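 Twofold serial broth dilution run on compounds giving inhibition zones of 13 mm or more. Organisms pre-grown in suitable broth at 37 °C, 24 h for bacteria and 48 h for fungi. Dilution series 200, 100, 50, 25, 12.5, 6.25. Each 5 mL tube inoculated with 0.1 mL and incubated 37 °C for 48 h. Tubes scored for presence or absence of growth.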"}, "Pseudomonas aeruginosa [6]": {"tested_on": "Pseudomonas aeruginosa", "experiment": "Bactericidal activity against Pseudomonas aeruginosa ATCC 27853 after 18 hrs", "assay_type": "functional", "settings": "ATCC 27853, 18 h", "in_short": "as §2"}, "Pseudomonas aeruginosa [7]": {"tested_on": "Pseudomonas aeruginosa", "experiment": "Antibacterial activity against Pseudomonas aeruginosa ATCC 27853 assessed as growth inhibition after 48 hrs by two-fold serial dilution assay", "assay_type": "functional", "settings": "ATCC 27853, 48 h", "in_short": "as §3"}, "Escherichia coli [8]": {"tested_on": "Escherichia coli", "experiment": "Bactericidal activity against Escherichia coli ATCC 25922 after 18 hrs", "assay_type": "functional", "settings": "ATCC 25922, 18 h", "in_short": "as §2"}, "Escherichia coli [9]": {"tested_on": "Escherichia coli", "experiment": "Antibacterial activity against Escherichia coli ATCC 25922 assessed as growth inhibition after 48 hrs by two-fold serial dilution assay", "assay_type": "functional", "settings": "ATCC 25922, 48 h", "in_short": "as §3"}, "Bacillus spizizenii [10]": {"tested_on": "Bacillus spizizenii", "experiment": "Bactericidal activity against Bacillus subtilis ATCC 6633 after 18 hrs", "assay_type": "functional", "settings": "ATCC 6633, 18 h", "in_short": "as §2"}, "Bacillus spizizenii [11]": {"tested_on": "Bacillus spizizenii", "experiment": "Antibacterial activity against Bacillus subtilis ATCC 6633 assessed as growth inhibition after 48 hrs by two-fold serial dilution assay", "assay_type": "functional", "settings": "ATCC 6633, 48 h", "in_short": "as §3"}, "Staphylococcus aureus [12]": {"tested_on": "Staphylococcus aureus", "experiment": "Bactericidal activity against Staphylococcus aureus ATCC 6538 after 18 hrs", "assay_type": "functional", "settings": "ATCC 6538, 18 h", "in_short": "as §2"}, "Staphylococcus aureus [13]": {"tested_on": "Staphylococcus aureus", "experiment": "Antibacterial activity against Staphylococcus aureus ATCC 6538 assessed as growth inhibition after 48 hrs by two-fold serial dilution assay", "assay_type": "functional", "settings": "ATCC 6538, 48 h", "in_short": "as §3"}, "Staphylococcus aureus [14]": {"tested_on": "Staphylococcus aureus", "experiment": "Antibacterial activity against Staphylococcus aureus ATCC 6538 assessed as growth inhibition at 1 mg/mL after 24 hrs by agar-cup diffusion method", "assay_type": "functional", "settings": "ATCC 6538, 24 h, read-out: DIZ", "in_short": "as §1"}, "Pseudomonas aeruginosa [15]": {"tested_on": "Pseudomonas aeruginosa", "experiment": "Antibacterial activity against Pseudomonas aeruginosa ATCC 27853 assessed as growth inhibition at 1 mg/mL after 24 hrs by agar-cup diffusion method", "assay_type": "functional", "settings": "ATCC 27853, 24 h, read-out: DIZ", "in_short": "as §1"}}, "note": "Calls of active or inactive are those of the source. The rule behind the calls is not given here."}
{"smiles": "CCOC(=O)c1sc(NC(=S)Nc2ccc(F)cc2)nc1C", "values": [{"measurement": "zone of inhibition at 1000 µg/mL", "setting": "Candida albicans [1]", "result": "> 13", "unit": "mm"}, {"measurement": "zone of inhibition at 1000 µg/mL", "setting": "Escherichia coli [2]", "result": "> 13", "unit": "mm"}, {"measurement": "zone of inhibition at 1000 µg/mL", "setting": "Bacillus spizizenii [3]", "result": "> 13", "unit": "mm"}, {"measurement": "growth inhibition (GI)", "setting": "Aspergillus niger", "result": "inactive"}, {"measurement": "MFC", "setting": "Candida albicans [4]", "result": 50, "unit": "µg/mL"}, {"measurement": "MIC", "setting": "Candida albicans [5]", "result": 25, "unit": "µg/mL"}, {"measurement": "MBC", "setting": "Pseudomonas aeruginosa [6]", "result": 100, "unit": "µg/mL"}, {"measurement": "MIC", "setting": "Pseudomonas aeruginosa [7]", "result": 100, "unit": "µg/mL"}, {"measurement": "MBC", "setting": "Escherichia coli [8]", "result": 25, "unit": "µg/mL"}, {"measurement": "MIC", "setting": "Escherichia coli [9]", "result": 25, "unit": "µg/mL"}, {"measurement": "MBC", "setting": "Bacillus spizizenii [10]", "result": 25, "unit": "µg/mL"}, {"measurement": "MIC", "setting": "Bacillus spizizenii [11]", "result": 25, "unit": "µg/mL"}, {"measurement": "MBC", "setting": "Staphylococcus aureus [12]", "result": 12.5, "unit": "µg/mL"}, {"measurement": "MIC", "setting": "Staphylococcus aureus [13]", "result": 12.5, "unit": "µg/mL"}, {"measurement": "zone of inhibition at 1000 µg/mL", "setting": "Staphylococcus aureus [14]", "result": "> 13", "unit": "mm"}, {"measurement": "zone of inhibition at 1000 µg/mL", "setting": "Pseudomonas aeruginosa [15]", "result": "> 13", "unit": "mm"}]}
